Shown are actives, neighbours in structure and some others; about 1.6% of the full set was active somewhere.
HKDC1 inh – HKDC1 hexokinase inhibitors, primary screen, biochemical, fluorescence, uHTS; hit rate 0.16% among 340,000; recombinant HKDC1, G6PDH/diaphorase resazurin coupled fluorescence; inhibition, % at 20 µM;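 active = inhibition above about 35% when tested at 20 µM, limit read from the data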;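 note: plate controls were DMSO wells with enzyme for no effect and DMSO wells lacking enzyme for full effect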
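Assay system – recombinant HKDC1 (HK5) hexokinase enzyme, produced in-house · Input – HKDC1 at 5 µg/mL · Reagent – glucose plus 1 mM ATP as hexokinase substrates · Timing – 90 min reaction incubation at room temperature, dark · Measured by – G6PDH/diaphorase-coupled fluorescence, 1 mM NADP, 100 µM resazurin, 525/613 nm · Benchmarks – DMSO-enzyme wells negative, buffer-substituted wells positive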
PAD4 FP inh – human PAD4 inhibitors, primary screen, biochemical, fluorescence polarization, 1536-well format; Protein-arginine deiminase type-4 (Homo sapiens), Q9UM07; recombinant PAD4, RCA probe fluorescence polarization; inhibition, % at 6.36 µM; hit rate 0.41% among 330,000; AID 485272, 2010;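 active = percent inhibition above a cutoff equal to the mean of all tested compounds plus 3 SD, cut at about 15% in these data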;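 note: 0% = PAD4 with RCA probe and DMSO and 100% = probe without PAD4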
TDP2 absorb – human TDP2 enzyme inhibitors, primary screen, biochemical, epi absorbance, recombinant enzyme | inhibition, % at 12.8 µM | hit rate 0.34% among 370,000 | T5PNP hydrolysis, p-nitrophenol absorbance 415 nm | AID 720702, 2013 | Tyrosyl-DNA phosphodiesterase 2 (Homo sapiens), O95551;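 active = inhibition above the mean of all tested compounds plus 3 SD, set per campaign, cut at about 25% in these data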;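 note: 0% = DMSO with enzyme and 100% = buffer with substrate but no TDP2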
Target sequence (O95551 whole entry, looked up): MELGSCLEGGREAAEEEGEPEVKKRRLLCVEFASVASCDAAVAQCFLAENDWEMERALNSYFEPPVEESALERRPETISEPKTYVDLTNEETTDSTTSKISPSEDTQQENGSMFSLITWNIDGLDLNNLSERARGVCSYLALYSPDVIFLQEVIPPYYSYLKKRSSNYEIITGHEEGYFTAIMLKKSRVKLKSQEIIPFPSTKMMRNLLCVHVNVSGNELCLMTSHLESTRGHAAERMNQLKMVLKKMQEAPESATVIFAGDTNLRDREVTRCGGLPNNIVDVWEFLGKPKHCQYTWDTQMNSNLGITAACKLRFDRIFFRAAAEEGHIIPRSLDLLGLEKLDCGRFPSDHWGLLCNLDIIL
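Read-out basis: percent inhibition. System: recombinant human TDP2. Buffer or medium: Mg2+-containing Tris-HCl buffer, pH 7.5. Repeats: single replicate. Timing: reaction 2 h, 37 °C. Benchmarks: high control without enzyme, low control DMSO plus TDP2. Probe or stimulus: 5 mM T5PNP. Doses: 12.8 µM only. Measured by: epi absorbance of p-nitrophenol freed from T5PNP by hydrolysis.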
GSTO1 counter – inhibitors of recombinant GSTO1, primary screen, counter-screen for RBBP9 inhibitor project, biochemical, fluorescence polarization; Glutathione S-transferase omega-1 (Homo sapiens), P78417; activity-based probe fluorescence polarization; inhibition, % at 5.96 µM; hit rate 1.1% among 300,000; AID 1974, 2009;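 active = inhibition above the campaign mean inhibition plus 3 SD, cut at about 35% in these data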;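 note: 0% = GSTO1-1 with DMSO and 100% = wells lacking GSTO1-1 enzyme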
UCH37 inh – inhibitors of human UCH37 deubiquitinase, primary screen, biochemical, Ub-AMC cleavage, fluorescence; Ubiquitin carboxyl-terminal hydrolase isozyme L5 (Homo sapiens), Q9Y5K5; purified proteasome/UCH37; inhibition, % (concentration not given with the values); hit rate 0.33% among 330,000;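 active = mean inhibition over replicate wells above about 20%, limit read from the data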;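 note: 0% = compound-free wells with enzyme and 100% = wells lacking proteasome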
Target sequence (Q9Y5K5 whole entry, looked up): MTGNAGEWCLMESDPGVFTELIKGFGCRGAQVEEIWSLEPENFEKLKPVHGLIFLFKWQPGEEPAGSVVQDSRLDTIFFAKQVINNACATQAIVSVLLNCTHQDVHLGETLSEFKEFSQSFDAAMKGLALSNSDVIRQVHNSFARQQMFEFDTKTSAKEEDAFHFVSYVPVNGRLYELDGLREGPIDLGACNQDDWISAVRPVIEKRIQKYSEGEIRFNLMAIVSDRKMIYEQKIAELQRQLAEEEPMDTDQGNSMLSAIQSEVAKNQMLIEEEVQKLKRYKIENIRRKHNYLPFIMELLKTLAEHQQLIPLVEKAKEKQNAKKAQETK
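System: Proteasome-associated human UCH37 deubiquitinase; Input: 0.15 nM proteasome in added enzyme buffer; Also added: Ub-AMC substrate from 1 µM stock; Incubation: 30 min compound-proteasome preincubation then 25 min substrate reaction, room temperature; Detection: fluorescence, ex 355 nm, em 460 nm; Read-out: % inhibition of Ub-AMC cleavage fluorescence; Benchmarks: no-proteasome and no-compound wells.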
CTSL1 counter – Fasciola hepatica cathepsin L1 inhibitors, primary screen, counter-screen for PFM18AAP inhibitor project, biochemical, QFRET, fluorogenic peptide substrate | inhibition, % at 5.96 µM | recombinant F. hepatica cathepsin L1, Z-Leu-Arg-MCA fluorescence | hit rate 0.49% among 300,000;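 active = inhibition above the mean of all tested compounds plus 3 SD, set per screening campaign, cut at about 17% in these data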;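 note: 0% = plate median of test compound wells and 100% = 1 µM Z-Phe-Ala-diazomethylketone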
GSTO1 confirm – GSTO1 inhibitor hit confirmation, counter-screen for RBBP9 inhibitor project, biochemical, fluorescence polarization, triplicate. recombinant GSTO1, probe fluorescence polarization. hit rate 54% among 2,400. shares compounds with GSTO1 counter. AID 2176, 2009. inhibition, % at 5.96 µM;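 active = inhibition above the primary screen's cutoff, its mean inhibition plus 3 SD, cut at about 35% in these data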;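 note: loss of polarization as inhibitors block binding of rhodamine sulfonate ester activity probe; 0% = GSTO1 with DMSO and 100% = wells lacking GSTO1 enzyme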
PAD4 FP conf – human PAD4 inhibitors, confirmation, biochemical, fluorescence polarization | shares compounds with PAD4 FP inh | recombinant PAD4, RCA probe fluorescence polarization | inhibition, % at 6.36 µM | hit rate 28% among 1,200 | AID 488796, 2010;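 active = mean inhibition across replicates above the hit cutoff set by the earlier primary screen, cut at about 15% in these data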;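 note: inhibitors block active-site labeling by the probe so polarization falls; 0% = PAD4 with probe and DMSO and 100% = probe without PAD4 enzyme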
HKDC1 act conf2 – HKDC1 hexokinase activators, confirmation, biochemical, single concentration. shares compounds with HKDC1 inh. recombinant HKDC1, G6PDH/diaphorase resazurin fluorescence; active compounds read low. inhibition, % at 20 µM. hit rate 14% among 740;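 active = inhibition at or below a set negative limit, negative inhibition meaning the enzyme was activated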
UCH37 confirm – retest of human UCH37 deubiquitinase inhibitors, confirmation, biochemical, Ub-AMC cleavage rate, fluorescence; shares compounds with UCH37 inh; Proteasome-bound UCH37; inhibition, % at 20 µM; hit rate 27% among 480; AID 624100, 2012;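 active = average inhibition over replicates above about 50%, so the earlier screening hit is confirmed, limit read from the data; inactive = the rest, counted as false positives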;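 note: based on cleavage rate fitted by regression over a 30 min kinetic read; 0% = proteasome plus Ub-AMC and 100% = Ub-AMC without proteasome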
TDP2 inh conf – human TDP2 enzyme inhibitors, retest, confirmation, biochemical, epi absorbance, recombinant enzyme; shares compounds with TDP2 absorb; absorbance read-out; inhibition, % at 12.8 µM; hit rate 22% among 1,100; AID 743263, 2014; in the data active = inhibition above about 25%;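 note: 0% = vehicle with enzyme and 100% = no enzyme buffer only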
* marks the source's active call; other numbers are inactive results; i = inactive; x = no result given; ! = not confirmed by another sample.

SMILES | HKDC1 inh | PAD4 FP inh | TDP2 absorb | GSTO1 counter | UCH37 inh | CTSL1 counter | GSTO1 confirm | PAD4 FP conf | UCH37 confirm | TDP2 inh conf | others
Cn1[nH]c(CSc2ccc(Cl)cc2)cc1=O | -9 | 38* | 48* | 59* | -1 | -5 | 14 | 6 | x | 3
O=C(NC1=C(NC2CCS(=O)(=O)C2)C(=O)c2ccccc2C1=O)c1ccccc1 (centres undefined) | 53* | 26* | 28* | 81* | 62* | 10 | 71* | 22* | 60* | 37* | HKDC1 act conf2=69
O=C(Oc1oc(-c2ccco2)nc1C=Nc1ccccc1)c1ccoc1 | -3 | -5 | 5 | 4 | 4 | 14 | x | x | x | x
O=C1CCCC2=C1C1(O)C(=O)c3ccccc3C1(O)O2 (centres undefined) | -6 | 45* | 53* | 70* | 65* | 5 | 68* | 33* | 79* | 59*
O=C(O)c1ccc(NC2=C(n3nnc4ccccc43)C(=O)c3ccccc3C2=O)cc1 | 8 | 17* | 34* | 53* | x | 34* | 61* | 3 | x | 41*
O=C(CSc1ccc(Cl)cc1)NC1=NN(c2ccccc2)C(=O)C1 | -2 | 15* | 25* | 42* | 3 | 1 | 6 | x | x | -1
COc1ccccc1N(/N=C1\Sc2ccccc2C1=O)C(C)=O | -5 | -15 | 28* | 44* | x | 30* | 75* | x | x | 45*
O=C(NN=CC1CC2C=CC1C2)c1ccccc1O (centres undefined) | x | x | x | x | -11 | x | x | x | x | x
N#Cc1sc2nc(-c3ccccc3)cc(-c3ccco3)c2c1N | 23 | 46* | 54* | 66* | 9 | 3 | 78* | 116* | x | 56*
Oc1c(Br)cc(Br)cc1CNc1cccc2cccnc12 | 25 | 18* | 36* | 67* | 6 | 29* | 92* | -2 | x | 27*
O=[N+]([O-])c1cc(C=NNc2nc(N3CCCCC3)nc(N3CCCCC3)n2)ccc1O | x | x | x | x | 10 | x | x | x | x | x
Cc1ccc(C2C(C#N)=C(N)Oc3n[nH]c(-c4cccs4)c32)cc1 (centres undefined) | 3 | 41* | 32* | 40* | 6 | 0 | 8 | -12 | x | 11
NC(=O)c1cc(N)ccc1N1CCCCC1 | -9 | -1 | -7 | -1 | 4 | 0 | x | x | x | x
O=C1CCCc2oc3ccc(NS(=O)(=O)c4cccc5cccnc45)cc3c21 | -6 | 4 | 1 | -5 | 1 | -6 | x | x | x | x
COc1ccc(NC(=O)Nc2ccc(O)c3ccccc23)cc1 | 24 | 23* | 45* | 65* | -19 | -1 | 6 | -2 | x | 18
CN(C)c1cccc2c1c(NS(=O)(=O)c1cn(C)cn1)nn2C | 7 | -2 | 44* | 54* | -26 | -9 | 5 | x | x | 32*
Cc1nnc(N/N=C/c2ccccc2O)n1N | -14 | 41* | 59* | 72* | x | 20* | 32 | 1 | x | 26*
COc1cccc(C(c2c(C)[nH]n(-c3ccccc3)c2=O)c2c(C)[nH]n(-c3ccccc3)c2=O)c1OC | 0 | 72* | 89* | 64* | 9 | 2 | 31 | 3 | x | 32*
Cn1c2ccccc2c2nnc(SCC(=O)Nc3cccc(C(=O)O)c3)nc21 | 5 | 3 | -4 | -9 | 8 | -1 | x | x | x | x
Cc1nc(C#N)c(NN=Cc2c(F)cccc2Cl)o1 | x | x | x | x | 6 | x | x | x | x | x
COc1ccc(-n2[nH]c(C)cc2=O)cc1 | -1 | 64* | 71* | 59* | 2 | 2 | 13 | 3 | x | 33*
O=C1C(Cl)=C(N2CCC(C(=O)O)CC2)C(=O)c2ccccc21 | 50* | 20* | x | 80* | 78* | 7 | 79* | 15* | x | x | HKDC1 act conf2=57
COc1ccc(NC(=O)CC2Nc3cccc4cccc(c34)NC2=O)cc1 (centres undefined) | 24 | -11 | -2 | 32 | -3 | 5 | x | x | x | x
FC(F)Oc1ccc(C=NN2CCCCC2)c(OC(F)F)c1 | x | x | x | x | 0 | x | x | x | x | x
C=CCn1c(N)c(C(=O)NCC2CCCO2)c2nc3ccccc3nc21 (centres undefined) | 5 | 12 | 35* | 80* | i | -4 | 5 | x | x | -8
CCCCn1c(NC(=O)c2ccccc2Cl)c(C#N)c2nc3ccccc3nc21 | 17 | 72* | 38* | 94* | -92 | 6 | 64* | 29* | x | 72*
CC[n+]1c(/C=C/c2ccc(OC)c(OC)c2)ccc2ccccc21 | -3 | -6 | -25 | -3 | -13 | 1 | x | x | x | x
Cc1ccc(SCc2c(C(=O)NN=CC3CC=CCC3)nnn2-c2nonc2N)cc1 (centres undefined) | x | x | x | x | 5 | x | x | x | x | x
CCOc1ccc(C=NNC(=S)NC2CC3CCC2C3)cc1 (centres undefined) | x | x | x | x | 7 | x | x | x | x | x

Source: PubChem BioAssay
